In ChEMBL document CHEMBL1138917, “FK506-binding protein ligands: structure-based design, synthesis, and neurotrophic/neuroprotective properties of substituted 5,5-dimethyl-2-(4-thiazolidine)carboxylates” (2006):
The source made the active and inactive calls. The calls are words filed in the database; no cut-off is given here.

Columns and labels:
Mus musculus [1] = assay: Neuroprotective activity against 6-OHDA-induced Kunming mouse peripheral sympathetic nerve injury measured as norepinephrine content in submandibular gland at 2 mg/kg, sc; type: functional; details: route subcutaneous
Method in brief: (§1)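 Adult female Kunming mice, 22 g, lesioned with 6-OHDA 8 mg/kg i.p.; compound given s.c. 4 h before lesion and daily for 4 further days; vehicle controls. Killed 2 weeks after last dose; both submandibular glands weighed and homogenized with 3,4-dihydroxybenzylamine internal standard, centrifuged 30 min; norepinephrine in supernatant by HPLC-ECD, µg/g wet weight; mean ± SEM.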

[2] = molecular target: T1, Peptidyl-prolyl cis-trans isomerase FKBP4 (Homo sapiens) (UniProt Q02790); assay: Increase in neurite outgrowth in chick embryo dorsal root ganglion at 1 pM in presence of NGF; type: functional, tissue-based; details: Gallus gallus, target entry is the homologue from another species
T1 sequence (whole entry): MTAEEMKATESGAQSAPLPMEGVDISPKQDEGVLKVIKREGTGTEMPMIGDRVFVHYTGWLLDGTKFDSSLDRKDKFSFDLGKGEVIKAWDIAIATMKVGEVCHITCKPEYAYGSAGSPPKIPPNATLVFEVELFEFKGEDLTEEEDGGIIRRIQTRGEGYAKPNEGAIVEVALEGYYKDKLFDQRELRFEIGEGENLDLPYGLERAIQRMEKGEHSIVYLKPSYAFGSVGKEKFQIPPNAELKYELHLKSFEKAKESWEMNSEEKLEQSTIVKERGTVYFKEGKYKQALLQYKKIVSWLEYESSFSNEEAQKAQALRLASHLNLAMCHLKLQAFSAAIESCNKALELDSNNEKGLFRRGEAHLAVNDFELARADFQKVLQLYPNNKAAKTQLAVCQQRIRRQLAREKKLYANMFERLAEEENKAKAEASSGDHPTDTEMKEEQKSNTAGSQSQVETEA
Method in brief: (§2)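 DRGs from 8-day chick embryos, on rat tail collagen-coated flasks, 5-6 per flask; after 1 h attachment at 37 °C, 5% CO2, treated with compound plus 0.15 ng/mL NGF in DMEM for 48 h. DMSO stock 1 mM, final DMSO below 10^-7 M. Phase-contrast scoring of neurite number and length, averaged over 15-18 ganglia; NGF-only controls; one-way ANOVA with Student-Newman-Keuls.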

[3] = molecular target: T1, Peptidyl-prolyl cis-trans isomerase FKBP4 (Homo sapiens); assay: Increase in neurite outgrowth in chick embryo dorsal root ganglion at 100 pM in presence of NGF; type: functional, tissue-based; details: Gallus gallus, target entry is the homologue from another species; method in brief: as §2
[4] = molecular target: T1, Peptidyl-prolyl cis-trans isomerase FKBP4 (Homo sapiens); assay: Increase in neurite outgrowth in chick embryo dorsal root ganglion in presence of NGF; type: functional, tissue-based; details: Gallus gallus, target entry is the homologue from another species; method in brief: as §2
[5] = molecular target: T1, Peptidyl-prolyl cis-trans isomerase FKBP4 (Homo sapiens); assay: Decrease in neurite outgrowth in chick embryo dorsal root ganglion at 1 nM in presence of NGF; type: functional, tissue-based; details: Gallus gallus, target entry is the homologue from another species; method in brief: as §2
Mus musculus [6] = assay: Neuroprotective activity against 6-OHDA-induced Kunming mouse peripheral sympathetic nerve injury measured as norepinephrine content in submandibular gland at 10 mg/kg, sc; type: functional; details: route subcutaneous; method in brief: as §1
[7] = molecular target: T1, Peptidyl-prolyl cis-trans isomerase FKBP4 (Homo sapiens); assay: Increase in neurite outgrowth in chick embryo dorsal root ganglion in absence of NGF; type: functional, tissue-based; details: Gallus gallus, target entry is the homologue from another species

Structure (SMILES) | Activity [2] | Activity [3] | other results
C=CC[C@@H]1/C=C(\C)C[C@H](C)C[C@H](OC)[C@H]2O[C@@](O)(C(=O)C(=O)N3CCCC[C@H]3C(=O)O[C@H](/C(C)=C/[C@@H]3CC[C@@H](O)[C@H](OC)C3)[C@H](C)[C@@H](O)CC1=O)[C@H](C)C[C@@H]2OC [TACROLIMUS ANHYDROUS] |  |  | Activity (Mus musculus [1]): 2.33 µg/g
C=CCCCCCCCCOC(=O)[C@@H]1CSC(C)(C)N1C(=O)C(=O)C(C)(C)C | Active | Active | 
CCCCCCC(=O)C(=O)N1[C@H](C(=O)OCCc2ccccc2Cl)CSC1(C)C | Active | Active | 

Further lines, with some results ahead:

Activity [2] | Activity [3] | Structure (SMILES) | other results
Active | Active | CCCCCCC(=O)C(=O)N1[C@H](C(=O)OCCCc2ccccc2)CSC1(C)C | 
Active | Active | CCC(C)(C)C(=O)C(=O)N1[C@H](C(=O)OC/C=C/c2ccccc2)CSC1(C)C | 
Active | Active | CC(C)(C)C(=O)C(=O)N1[C@H](C(=O)OCCCc2cccnc2)CSC1(C)C | Activity [4]: Dose-dependent effect; Activity [5]: Active; Activity (Mus musculus [6]): 2.31 µg/g; Activity [7]: inactive
Active | Active | CC(C)(C)C(=O)C(=O)N1[C@H](C(=O)OCCCc2ccccc2)CSC1(C)C | 
